Measurements as given in PMC6981294 (Molecular cell, 2019).
Ends that are not written are not given here.

T1: PPP4R3A EVH1 domain (Homo sapiens, UniProt Q6IN85)
T1 sequence (Q6IN85 2-117): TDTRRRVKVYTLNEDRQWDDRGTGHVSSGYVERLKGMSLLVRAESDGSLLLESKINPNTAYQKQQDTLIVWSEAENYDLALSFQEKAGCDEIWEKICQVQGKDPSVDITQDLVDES

T2: GST-WAPL 375-625 (human, UniProt Q7Z5K2 375-625)
T2 sequence (looked up): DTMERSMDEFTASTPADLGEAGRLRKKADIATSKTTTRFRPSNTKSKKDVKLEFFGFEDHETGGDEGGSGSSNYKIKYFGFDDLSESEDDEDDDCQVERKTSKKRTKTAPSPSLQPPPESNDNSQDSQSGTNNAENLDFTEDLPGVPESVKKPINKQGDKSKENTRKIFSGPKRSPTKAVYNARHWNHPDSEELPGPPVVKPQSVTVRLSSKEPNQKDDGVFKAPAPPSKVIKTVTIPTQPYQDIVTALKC

T3: CDC25A full length, recombinant (human, UniProt P30304 1-524)
T3 sequence (looked up): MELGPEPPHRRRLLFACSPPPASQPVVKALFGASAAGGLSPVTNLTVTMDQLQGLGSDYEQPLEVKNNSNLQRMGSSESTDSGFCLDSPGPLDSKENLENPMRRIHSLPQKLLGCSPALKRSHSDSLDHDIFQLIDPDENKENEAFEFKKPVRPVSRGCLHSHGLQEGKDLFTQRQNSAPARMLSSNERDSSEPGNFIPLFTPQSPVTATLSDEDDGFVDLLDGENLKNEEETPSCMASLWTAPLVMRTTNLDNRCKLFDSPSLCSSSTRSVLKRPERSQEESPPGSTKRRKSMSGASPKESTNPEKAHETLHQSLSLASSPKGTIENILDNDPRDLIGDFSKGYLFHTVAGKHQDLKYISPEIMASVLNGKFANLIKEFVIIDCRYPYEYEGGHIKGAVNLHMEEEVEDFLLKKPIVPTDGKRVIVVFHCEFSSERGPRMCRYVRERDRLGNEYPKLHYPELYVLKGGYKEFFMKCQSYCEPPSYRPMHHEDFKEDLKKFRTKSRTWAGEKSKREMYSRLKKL

B1: EVH1 domain of PPP4R3A (amino acids 2-117) (domain or fragment, human, UniProt Q6IN85 2-117, looked up)
chain: T1 sequence (Q6IN85 2-117)

Key:
PPP4R3A EVH1 domain = target: T1, PPP4R3A EVH1 domain; assay: ITC of peptides with the EVH1 domain from PPP4R3A; type: binding
Method in brief: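 Peptide in syringe, titrated at 25 °C into cell holding EVH1 domain: one 0.4 μl injection, then 19 × 2 μl at 150 s spacing, stirring 750 rpm. Peptide-into-buffer controls run. Heats normalised per mole injectant, fitted to single-site model.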

[1] = target: B1; assay: ITC
GST-WAPL 375-625 = target: T2, GST-WAPL 375-625; assay: ITC
[2] = target: T3, CDC25A full length, recombinant; assay: ITC

Molecule | Kd (PPP4R3A EVH1 domain) [µM] | Kd [1] [µM] | other results
DPDTELMPAPPPKRPHPL [MCE1-P3A] | 7.58 |  | 
DPDTELMPPAPPKRPHPL [MCE1-P4A] | 119 |  | 
DPDTELAPPPPPKRPHPL [MCE1-M1A] | 85.6 |  | 
DPDTEAMPPPPPKRPHPL [MCE1-L(-1)A] | 3.78 |  | 
DPDTELMPPPPAKRPHPL [MCE1-P6A] | 1.4 |  | 
DPDTELMPPPAPKRPHPL [MCE1-P5A] | 1.49 |  | 
DPDTELMPPPPPKRPHPL [MCE1 MxPP motif peptide] |  | 0.98 | 
B1 |  |  | binding result (GST-WAPL 375-625): binds; binding result [2]: binds
PFTAKVPAPPPS [model peptide P1: Ala] |  | 53 | 
PFTFKVAAPPPS [model peptide P4: Ala] |  | 53 | 
DPDTELMAPPPPKRPHPL [MCE1 peptide MCE1-P2A] |  | 7.93 | 
